The values that follow come from ChEMBL document CHEMBL3751842, “Novel triazolothiadiazines act as potent anticancer agents in liver cancer cells through Akt and ASK-1 proteins” (Bioorg Med Chem, 2016).

Data set [1] addresses T1, Mitogen-activated protein kinase kinase kinase 5 (Homo sapiens) (UniProt Q99683).
T1 sequence (whole entry): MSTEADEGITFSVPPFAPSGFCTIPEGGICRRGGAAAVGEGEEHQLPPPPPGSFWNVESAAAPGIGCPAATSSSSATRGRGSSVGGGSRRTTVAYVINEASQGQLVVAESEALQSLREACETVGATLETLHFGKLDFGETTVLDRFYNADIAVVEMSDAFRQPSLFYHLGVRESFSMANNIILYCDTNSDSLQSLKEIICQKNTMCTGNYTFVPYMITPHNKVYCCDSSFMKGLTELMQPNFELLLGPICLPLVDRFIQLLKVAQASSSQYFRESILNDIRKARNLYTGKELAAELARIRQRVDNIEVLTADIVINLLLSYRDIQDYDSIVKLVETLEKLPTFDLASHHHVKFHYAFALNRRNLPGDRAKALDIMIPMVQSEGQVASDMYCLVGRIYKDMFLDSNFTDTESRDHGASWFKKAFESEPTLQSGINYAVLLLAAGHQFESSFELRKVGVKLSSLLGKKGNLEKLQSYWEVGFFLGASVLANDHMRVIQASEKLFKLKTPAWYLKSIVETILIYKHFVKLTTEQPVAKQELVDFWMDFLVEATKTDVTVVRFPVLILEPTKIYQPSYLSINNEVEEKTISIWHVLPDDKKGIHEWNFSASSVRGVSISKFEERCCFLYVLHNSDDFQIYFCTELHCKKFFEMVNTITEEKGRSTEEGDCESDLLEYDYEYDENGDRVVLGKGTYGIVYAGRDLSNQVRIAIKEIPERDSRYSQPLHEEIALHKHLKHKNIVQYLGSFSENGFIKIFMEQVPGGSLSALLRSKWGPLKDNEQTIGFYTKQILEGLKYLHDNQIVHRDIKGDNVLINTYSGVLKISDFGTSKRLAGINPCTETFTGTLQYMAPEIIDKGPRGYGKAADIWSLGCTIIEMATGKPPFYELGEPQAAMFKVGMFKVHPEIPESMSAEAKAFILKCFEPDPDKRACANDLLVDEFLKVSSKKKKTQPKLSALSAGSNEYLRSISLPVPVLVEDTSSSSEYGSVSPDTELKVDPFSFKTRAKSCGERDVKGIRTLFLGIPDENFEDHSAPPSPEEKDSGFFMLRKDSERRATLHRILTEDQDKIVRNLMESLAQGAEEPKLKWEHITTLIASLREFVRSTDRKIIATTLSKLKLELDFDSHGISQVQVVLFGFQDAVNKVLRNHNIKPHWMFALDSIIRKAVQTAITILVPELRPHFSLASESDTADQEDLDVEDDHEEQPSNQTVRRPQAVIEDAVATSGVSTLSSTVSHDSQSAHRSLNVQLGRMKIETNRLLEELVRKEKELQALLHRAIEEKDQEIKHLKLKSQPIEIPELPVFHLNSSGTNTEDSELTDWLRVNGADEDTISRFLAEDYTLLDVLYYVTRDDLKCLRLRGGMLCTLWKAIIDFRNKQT
Description: Activation of ASK1 in human HuH7 cells assessed as SAPK/JNK phosphorylation after 24 to 48 hrs by Western blot analysis. It counts as cell-based. The note with it: Huh-7. The procedure, abridged: (§1)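 Cells were exposed to compound or DMSO control for 24 or 48 h. Lysates were loaded at […] protein per lane and immunoblotted with antibodies diluted 1:100 to 1:500 in 5% BSA-TBS-T. Targets were p-Akt (Ser473), Akt, p-GSK3-α/β (Ser21/9), GSK3-α/β, SAPK/JNK, p-SAPK/JNK (Thr183/Tyr185), PARP, p-β-catenin, β-catenin, cyclin D1, p-ASK1 (S83) and p-ASK1 (S966). Actin served as the loading control.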
In general terms: A western blot detects proteins with antibodies after separation by electrophoresis.

In data set [2] the target is Glycogen synthase kinase-3 beta (Homo sapiens) (UniProt P49841). Briefly: Inhibition of GSK3beta phosphorylation in human Mahlavu cells after 24 to 48 hrs by Western blot analysis. It counts as cell-based. Put shortly:
as §1

Data set [3] shares this target. Briefly: Inhibition of GSK3beta phosphorylation in human HuH7 cells after 24 to 48 hrs by Western blot analysis. The note with it: Huh-7. It counts as cell-based. The procedure, abridged:
as §1

Data set [4] relates to Mahlavu. Briefly: Induction of oxidative stress in human Mahlavu cells assessed as ROS accumulation at 10 uM after 48 hrs by DCFH-DA staining based fluorescence microscopy. Type of data set: functional, cell-based. The procedure, abridged: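 Cells in 6-well dishes were treated with 10 µM compound or DMSO for 48 h. They were washed in PBS and stained for 15 min at 37°C in the dark with DCFH-DA solution (1 mM DCFH-DA, 10 mM glucose, 10 mM HEPES in PBS). After three PBS washes, cells were viewed by fluorescence microscopy. Selenium-deficient serum-free medium culture served as the positive control.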

Data set [5] has as its system Huh-7. Description: Induction of cell cycle arrest in human HuH7 cells assessed as accumulation at subG1 phase at 10 uM after 24 to 48 hrs by propidium iodide staining based FACS analysis. It counts as functional. The procedure, abridged:
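Huh7 cells were seeded at 300,000 per 100-mm dish. After 24 h they were treated with 10 µM compound or DMSO for 24 h and 48 h. Cells were trypsinized, fixed in ice-cold 70% ethanol and stored at −20 °C. They were then stained with propidium iodide and cell-cycle distribution, including SubG1, was read by flow cytometry.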
In general terms: In flow cytometry, cells or beads pass a laser one at a time.

Data set [6] deals with Huh-7. Briefly: Induction of apoptosis in human HuH7 cells assessed as horseshoe nuclear structure at 10 uM after 48 hrs by Hoechst 33258 staining-based immunofluorescence microscopy. It counts as functional, cell-based. Put shortly: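 Cells on coverslips were incubated overnight, then treated with 10 µM compound or DMSO for 48 h. They were washed in ice-cold PBS, fixed in cold methanol for 10 min, and stained with 1 µg/mL Hoechst 33258 for 5 min in the dark. Nuclei were examined by fluorescence microscopy with a 40x objective.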

For data set [7], the system named is Huh-7. Description: Induction of oxidative stress in human HuH7 cells assessed as ROS accumulation at 10 uM after 48 hrs by flow cytometry analysis. It counts as functional, cell-based. The procedure, abridged:
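Huh7 and Mahlavu cells were treated after 24 h with 10 µM compound or DMSO for 48 h. Cells were then trypsinized and processed with a MUSE oxidative stress kit for flow cytometric counting of ROS-positive cells. Cells grown in selenium-deficient serum-free medium served as the positive control.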

Data set [8] can be described thus: Cytotoxicity against human HCT116 cells assessed as growth inhibition after 72 hrs by sulforhodamine B assay. Type of data set: functional, cell-based, HCT-116. The note with it: Homo sapiens, HCT-116, 72 h; read-out: IC50. The procedure, abridged: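 Cells were grown at 37°C, 5% CO2 in DMEM with 10% FBS. They were seeded at 1000–3000 cells/well, grown 24 h, then exposed to compound at 2.5–40 µM for 72 h. Cells were fixed in 10% TCA for 1 h at 4°C, stained with 0.4% SRB in 1% acetic acid for 10 min, and the dye solubilized in 10 mM Tris. Absorbance was read at 515 nm; runs were in triplicate; IC50 was calculated, with fits of R2 0.8–1 accepted.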
In general terms: In SRB staining, fixed cells bind dye roughly in proportion to their protein.

A short description of data set [9]: Effect on un-phosphorylated beta-catenin level in human Mahlavu cells after 24 to 48 hrs by Western blot analysis. Type of data set: ADME, cell-based. Put shortly:
as §1

Active and inactive are the calls of the source. The calls are words filed in the database; no cut-off is given here.

Glycogen synthase kinase-3 beta (Homo sapiens), sequence (P49841 whole entry, looked up): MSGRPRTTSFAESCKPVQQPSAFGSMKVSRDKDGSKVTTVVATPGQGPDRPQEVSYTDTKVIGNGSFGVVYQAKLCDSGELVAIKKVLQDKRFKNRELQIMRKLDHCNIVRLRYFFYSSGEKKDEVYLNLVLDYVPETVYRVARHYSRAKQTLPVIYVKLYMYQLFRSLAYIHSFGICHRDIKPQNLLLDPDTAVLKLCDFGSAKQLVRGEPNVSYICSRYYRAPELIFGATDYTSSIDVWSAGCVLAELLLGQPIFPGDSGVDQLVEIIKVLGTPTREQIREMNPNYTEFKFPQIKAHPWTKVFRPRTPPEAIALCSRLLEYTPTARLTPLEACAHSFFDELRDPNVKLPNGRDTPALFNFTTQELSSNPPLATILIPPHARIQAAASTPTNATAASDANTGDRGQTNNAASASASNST

Regarding `Cc1ccc(C2=Nn3c(nnc3C(C)c3ccc(CC(C)C)cc3)SC2)cc1` (stereo not drawn), the outcome in data set [1], in data set [4], in data set [5], in data set [6] and in [7] was Active. For the same molecule, the inhibition entry in data set [2] and in data set [3] was “Active” in each case. In addition, the IC50 (usually the midpoint of a concentration-inhibition curve) in [8] came to 4 µM. Further, in [9], the Activity entry was “Non-toxic”.
As for `COc1ccc(C2=Nn3c(nnc3C(C)c3ccc(CC(C)C)cc3)SC2)cc1` (stereo not drawn), the result in data set [1], in data set [4], in data set [5], in data set [6] and in data set [7] was Active. Moreover, the inhibition entry in [2] and in [3] was “Active” each time. Also, the IC50 in data set [8] was found to be 4.2 µM. In addition, the Activity result in [9] is on record as “Non-toxic”.
